Source: ChEMBL document CHEMBL1153731, “Methicillin-resistant Staphylococcus aureus (MRSA)-active metabolites from Platanus occidentalis (American Sycamore)” (J Nat Prod, 2009)
Converted amounts (≈) assume the structure as drawn. The source made the active and inactive calls. The calls are words filed in the database; no cut-off is given here.

What was measured:
[1] = test system: Staphylococcus aureus; experiment: Antibacterial activity against methicillin-resistant Staphylococcus aureus by NCCLS method; assay type: functional, organism-based
In short: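 MRSA tested in vitro by CLSI (formerly NCCLS) broth microdilution. Samples were diluted in 0.9% saline and run in duplicate in 96-well microplates. Cell suspension was added to reach the target inoculum, with media and solvent controls included. IC50 was taken from percent growth plotted against concentration. MIC was the lowest concentration with no detectable growth; MBC was the lowest concentration that killed the organism.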

[2] = test system: Staphylococcus aureus; experiment: Antibacterial activity against Staphylococcus aureus by NCCLS method; assay type: functional, organism-based
In short: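 Microdilution per CLSI (formerly NCCLS). Samples run in duplicate, diluted in 0.9% saline in 96-well plates, then microbial suspensions added to reach the target inocula. Media and solvent controls in every assay. IC50 read from a plot of percent growth against concentration. MIC taken as the lowest concentration with no detectable growth; MBC as the lowest concentration that kills the organism.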

[3] = test system: Escherichia coli; experiment: Antibacterial activity against Escherichia coli at 100 ug/ml by NCCLS method; assay type: functional, organism-based
[4] = test system: Pseudomonas aeruginosa; experiment: Antibacterial activity against Pseudomonas aeruginosa at 100 ug/ml by NCCLS method; assay type: functional, organism-based
[5] = test system: Mycobacterium intracellulare; experiment: Antibacterial activity against Mycobacterium intracellular at 100 ug/ml by NCCLS method; assay type: functional, organism-based
[6] = test system: Candida albicans; experiment: Antifungal activity against Candida albicans at 100 ug/ml by NCCLS method; assay type: functional, organism-based
[7] = test system: Cryptococcus neoformans; experiment: Antifungal activity against Cryptococcus neoformans at 100 ug/ml by NCCLS method; assay type: functional, organism-based
[8] = test system: Aspergillus fumigatus; experiment: Antifungal activity against Aspergillus fumigatus at 100 ug/ml by NCCLS method; assay type: functional, organism-based
[9] = test system: Vero; experiment: Cytotoxicity against african green monkey Vero cells up to 100 ug/ml; assay type: cell-based; details: chlorocebus sabaeus
[10] = test system: Staphylococcus aureus; experiment: Antibacterial activity against methicillin-resistant Staphylococcus aureus at 100 ug/ml by NCCLS method; assay type: functional, organism-based
[11] = test system: Staphylococcus aureus; experiment: Antibacterial activity against Staphylococcus aureus infected in CD1 mouse thigh muscle assessed as reduction in colony forming unit at 3.0 mg/kg, ip administered 2 hrs after infection measured after 48 hrs; assay type: functional, Muscle tissue; details: route intraperitoneal
In short: (§1)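 Neutropenic thigh infection in CD-1 mice. Neutropenia induced by cyclophosphamide 100 mg/kg ip on days -4 and -1. Each rear thigh inoculated im with MRSA, 1.5 × 10⁶ cfu in 50 μL. n = 2 mice per group, each thigh a data point. Compound given ip starting 2 h post-inoculation; saline and vancomycin controls. Sacrifice at 48 h; thighs weighed, homogenized in 5.0 mL saline, plated for cfu/g tissue.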

[12] = test system: Staphylococcus aureus; experiment: Antibacterial activity against Staphylococcus aureus infected in CD1 mouse thigh muscle assessed as reduction in colony formation unit at 3.0 mg/kg, ip administered 2 hrs after infection measured after 48 hrs relative to control; assay type: functional, Muscle tissue; set-up: scale not given: the % may be the effect or the level left; details: route intraperitoneal; in short: as §1
[13] = test system: Staphylococcus aureus; experiment: Antibacterial activity against Staphylococcus aureus infected in CD1 mouse thigh muscle assessed as reduction in colony forming unit at 15 mg/kg, ip administered 2 hrs after infection measured after 48 hrs; assay type: functional, Muscle tissue; details: route intraperitoneal; in short: as §1
[14] = test system: Staphylococcus aureus; experiment: Antibacterial activity against Staphylococcus aureus infected in CD1 mouse thigh muscle assessed as reduction in colony forming unit at 15 mg/kg, ip administered 2 hrs after infection measured after 48 hrs relative to control; assay type: functional, Muscle tissue; set-up: scale not given: the % may be the effect or the level left; details: route intraperitoneal; in short: as §1
[15] = test system: Mus musculus; experiment: Toxicity in CD1 mouse up to 20 mg/kg, ip after 2 days; assay type: organism-based; set-up: dose 20 mg/kg, route intraperitoneal; details: in vivo, 48 h
In short: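 Preliminary tolerance study: CD-1 mice dosed ip daily for 2 days at up to 20 mg/kg and watched for untoward effects.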

| Compound | IC50 [1] | MIC [1] | IC50 [2] | MIC [2] | Activity [3] | Activity [4] | Activity [5] | Activity [6] | Activity [7] | Activity [8] | Activity [9] | IC50 [10] | MIC [10] | Activity [11] | Activity [12] | Activity [13] | Activity [14] | Activity [15] |
| --- | --- | --- | --- | --- | --- | --- | --- | --- | --- | --- | --- | --- | --- | --- | --- | --- | --- | --- |
| C[C@@H]1O[C@@H](Oc2c(-c3ccc(O)cc3)oc3cc(O)cc(O)c3c2=O)[C@H](OC(=O)/C=C/c2ccc(O)cc2)[C@H](OC(=O)/C=C\c2ccc(O)cc2)[C@H]1O | 0.8 µg/mL (≈ 1.1 µM) | 1.7 µg/mL (≈ 2.35 µM) | 1.6 µg/mL (≈ 2.21 µM) | 5.8 µg/mL (≈ 8 µM) | inactive | inactive | inactive | inactive | inactive | inactive | Non-toxic |  |  |  |  |  |  |  |
| COc1cccc(OC)c1C(=O)N[C@@H]1C(=O)N2[C@@H]1SC(C)(C)[C@@H]2C(=O)O [METHICILLIN] |  |  | 0.4 µg/mL (≈ 1.05 µM) | 2.5 µg/mL (≈ 6.57 µM) |  |  |  |  |  |  |  | Not Active | inactive |  |  |  |  |  |
| C[C@@H]1O[C@@H](Oc2c(-c3ccc(O)cc3)oc3cc(O)cc(O)c3c2=O)[C@H](OC(=O)/C=C/c2ccc(O)cc2)[C@H](OC(=O)/C=C/c2ccc(O)cc2)[C@H]1O | 2 µg/mL (≈ 2.76 µM) | 10 µg/mL (≈ 13.8 µM) | 3.7 µg/mL (≈ 5.11 µM) | 13.3 µg/mL (≈ 18.4 µM) | inactive | inactive | inactive | inactive | inactive | inactive | Non-toxic |  |  | 2.6 ×10⁷ /g | 67% | 1.8 ×10⁷ /g | 78% | Non-toxic |
| Cc1onc(-c2ccccc2Cl)c1C(=O)N[C@@H]1C(=O)N2[C@@H]1SC(C)(C)[C@@H]2C(=O)O [CLOXACILLIN] | 8.9 µg/mL (≈ 20.4 µM) |  |  |  |  |  |  |  |  |  |  |  |  |  |  |  |  |  |
| O=C(O)c1cn(C2CC2)c2cc(N3CCNCC3)c(F)cc2c1=O [CIPROFLOXACIN] |  | 0.3 µg/mL (≈ 0.905 µM) |  | 0.4 µg/mL (≈ 1.21 µM) |  |  |  |  |  |  |  |  |  |  |  |  |  |  |
| C[C@@H]1O[C@@H](Oc2c(-c3ccc(O)cc3)oc3cc(O)cc(O)c3c2=O)[C@H](OC(=O)/C=C\c2ccc(O)cc2)[C@H](OC(=O)/C=C/c2ccc(O)cc2)[C@H]1O | 0.7 µg/mL (≈ 0.966 µM) | 1.3 µg/mL (≈ 1.79 µM) | 1.4 µg/mL (≈ 1.93 µM) | 3.8 µg/mL (≈ 5.24 µM) | inactive | inactive | inactive | inactive | inactive | inactive | Non-toxic |  |  |  |  |  |  |  |
| CCN1CCN(C(=O)N[C@@H](C(=O)N[C@@H]2C(=O)N3[C@@H]2SC(C)(C)[C@@H]3C(=O)O)c2ccccc2)C(=O)C1=O [PIPERACILLIN] |  |  |  |  |  |  |  |  |  |  |  | Not Active | inactive |  |  |  |  |  |
